# Published values collected from several papers.
# Protocols differ between the studies behind these lines.
# Target: Rho-associated protein kinase 1 (ROCK1, Homo sapiens, UniProt Q13464)
SMILES,observed,mode,method,concentration,endpoint,value
Cn1cc(-c2cc(F)cc(N3CCn4c(cc5c4CCCC5)C3=O)c2CO)cc(Nc2ccc(N3CCN(C4COC4)CC3)cn2)c1=O,enzyme activity,inhibitor,,0.1 µM,inhibition,0%
COc1ncccc1-c1cnn2ccc(N3CCN(C(=O)OC(C)C)CC3)nc12,binding,,competition with immobilised ligand,1 µM,remaining binding,95%
C#Cc1n[nH]c2c(-c3cn([C@@H](C)c4ccccn4)c(=O)[nH]c3=O)cc(F)cc12,enzyme activity,inhibitor,,0.1 µM,inhibition,6.5%
Cn1cc(-c2cccc(N3CCc4c(sc5c4CC(C)(C)C5)C3=O)c2CO)cc(Nc2ccncn2)c1=O,enzyme activity,inhibitor,,1 µM,inhibition,1%
N#CC1(c2ccccn2)CCN(Cc2cc(C(=O)O)c(=O)n3ccccc23)CC1,cell-free assay,,competition with immobilised ligand,1 µM,remaining binding,86%
O=c1[nH]c2ccccc2n1C1CCN(Cc2ccc(-c3[nH]c4cc5ncnc5cc4nc3-c3ccccc3)cc2)CC1,cell-free assay,,,0.5 µM,remaining signal,101%
Cn1cncc1[C@](O)(COc1ccc(C#N)cc1-c1ccc(OC(F)(F)F)cc1)c1ccc(C#N)cc1,cell-free assay,,competition with immobilised ligand,1 µM,remaining binding,100%
Nc1ncc(-c2nc(N3CCOCC3)nc(N3CCOCC3)n2)c(C(F)F)n1,binding,,competition with immobilised ligand,10 µM,remaining binding,99%
COc1cc(Nc2ncc(F)c(Nc3ccc4c(n3)NC(=O)C(C)(C)O4)n2)cc(OC)c1OC,binding,,,10 µM,inhibition,86%
CC(C)(C)c1cc(C=C(C#N)C#N)cc(Br)c1O,enzyme activity,inhibitor,,0.5 µM,remaining activity,82.9%
